# Reference: article PMC9263996 (iScience, 2022)
# “Also recorded” adds a separate entry of the source.
# Experiments:
# MaltOBP24 [1] = assay: Fluorescence-quenching spectra assay, MaltOBP24; type: binding, Monochamus alternatus; conditions: for quenching mechanism of the interaction with MaltOBP24: change of Ksv with temperature 289–298 K, neutral pH
# DhelOBP10 [2] = target: T1, DhelOBP10 (Dastarcus helophoroides, UniProt A0A1I9HZP4); assay: Fluorescence-quenching spectra assay, DhelOBP10; type: binding; conditions: for quenching mechanism of the interaction with DhelOBP10: change of Ksv with temperature 289–298 K, neutral pH; for ΔS (entropy change): DhelOBP10, pH 7.4; for ΔH (enthalpy change): DhelOBP10, pH 7.4, 289 and 298 K; for Kd: Ka (apparent association constant); for main acting force between ligand and DhelOBP10: from signs of ΔH and ΔS
# T1 sequence (A0A1I9HZP4 20-220): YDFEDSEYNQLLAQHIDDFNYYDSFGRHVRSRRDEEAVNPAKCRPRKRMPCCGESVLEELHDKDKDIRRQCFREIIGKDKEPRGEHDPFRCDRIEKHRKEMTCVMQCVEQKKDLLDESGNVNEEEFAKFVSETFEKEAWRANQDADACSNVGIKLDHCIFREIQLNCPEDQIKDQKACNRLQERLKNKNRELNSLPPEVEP
# Procedure, shortened: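 Intrinsic fluorescence of 2 μM recombinant DhelOBP10 in 30 mM Tris-HCl (pH 7.4 or 5.0): excitation 289 nm, slits 15/10 nm, scan 300–500 nm. Ligand aliquots came from 1 mM stock, at 289 and 298 K. Ksv and Kq were taken from Stern–Volmer fits, Ka and n from double-log plots, and ΔG, ΔH, ΔS from thermodynamic equations to assign binding force.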
# MaltOBP24 [3] = target: T2, MaltOBP24 (Monochamus alternatus, UniProt A0A1I9HZN3); assay: Competitive fluorescence-binding assay with 1-NPN probe, recombinant MaltOBP24; conditions: MaltOBP24 Ki (dissociation constant), 1-NPN competition, mean ± SEM
# T2 sequence (A0A1I9HZN3 1-169): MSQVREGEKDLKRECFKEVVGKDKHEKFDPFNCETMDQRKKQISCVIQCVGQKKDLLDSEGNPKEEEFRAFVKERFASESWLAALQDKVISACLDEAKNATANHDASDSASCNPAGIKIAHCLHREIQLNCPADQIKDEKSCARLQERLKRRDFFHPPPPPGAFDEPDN
# DhelOBP10 [4] = target: T1, DhelOBP10; assay: Competitive fluorescence-binding assay with 1-NPN probe, recombinant DhelOBP10; conditions: for Ki: DhelOBP10 Ki (dissociation constant), 1-NPN competition, mean ± SEM
# Procedure, shortened: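 Recombinant signal-peptide-free DhelOBP10 from E. coli (pET-32b; 1 mM IPTG induction, 12 h at 16°C), dialysed into Tris pH 7.4 or 5.0. […] Ligands (1 mM methanol stock) were added to 0–20 μM; Ki = IC50/(1+[1-NPN]/K1-NPN). Mean ± SEM.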
# M. alternatus adults = assay: Y-tube olfactometer binary choice assay, M. alternatus adults; type: in vivo, Monochamus alternatus; conditions: for behavioral response of M. alternatus adults in Y-tube: untreated adults, in words
# Procedure, shortened: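 Field-collected adults kept singly at 25°C on fresh pine twigs. RNAi: 1 μg dsMaltOBP24 or dsGFP injected into the frons of 4-day-old adults under CO₂ narcosis, with non-injected controls, and tested 4 days later. Y-tube with 40 cm stem, 30 cm arms at 60°, airflow 300 mL/min. Odour was 10 µL of 100-fold paraffin-oil dilution versus paraffin oil. Insects had 5 min; ≥30 per sex, each tested once; Chi-square.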
# D. helophoroides adults = assay: Y-tube olfactometer binary choice assay, D. helophoroides adults; type: in vivo, Dastarcus helophoroides; conditions: for attraction to D. helophoroides after silencing DhelOBP10: RNAi, compared with non-injected and dsGFP controls; for behavioral response of D. helophoroides adults in Y-tube: untreated adults, in words
# Procedure, shortened: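 Adults reared at 25°C on an artificial diet. RNAi: 4-day-old adults given 300 ng dsDhelOBP10 or dsGFP into the frons, with non-injected controls, and tested 4 days later. Y-tube with 15 cm stem, 12 cm arms at 75°, airflow 300 mL/min per arm. Odour was 10 µL of 100-fold paraffin-oil dilution on filter paper versus paraffin oil. Insects had 5 min; arms swapped; ≥60 insects (30 per sex), each tested once; Chi-square.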
# SaveOBP3 = conditions: fluorescence-binding assays; ref Vandermoten et al., 2011; cited from earlier work
# EbalOBP3 = conditions: fluorescence-binding assays; ref Vandermoten et al., 2011; cited from earlier work
Compound,quenching mechanism of the interaction with MaltOBP24 (MaltOBP24 [1]),quenching mechanism of the interaction with DhelOBP10 (DhelOBP10 [2]),Ki (MaltOBP24 [3]; pH5.0) [µM],Ki (MaltOBP24 [3]; pH7.4) [µM],Ki (DhelOBP10 [4]; pH5.0) [µM],Ki (DhelOBP10 [4]; pH7.4) [µM],ΔS (entropy change) (DhelOBP10 [2]),"Kq (bimolecular quenching constant) (DhelOBP10 [2]; DhelOBP10, pH 7.4, 289 K) [M⁻¹ s⁻¹]","Ksv (quenching constant) (DhelOBP10 [2]; DhelOBP10, pH 7.4, 289 K)","n (number of binding sites) (DhelOBP10 [2]; DhelOBP10, pH 7.4, 289 K)","ΔG (free energy change) (DhelOBP10 [2]; DhelOBP10, pH 7.4, 289 K)","Kq (bimolecular quenching constant) (DhelOBP10 [2]; DhelOBP10, pH 7.4, 298 K) [M⁻¹ s⁻¹]","Ksv (quenching constant) (DhelOBP10 [2]; DhelOBP10, pH 7.4, 298 K)","n (number of binding sites) (DhelOBP10 [2]; DhelOBP10, pH 7.4, 298 K)","ΔG (free energy change) (DhelOBP10 [2]; DhelOBP10, pH 7.4, 298 K)",behavioral response of M. alternatus adults in Y-tube (M. alternatus adults),behavioral response of D. helophoroides adults in Y-tube (D. helophoroides adults),further results
(+)-α-pinene,dynamic quenching,,,,,,,,,,,,,,,,,
CC1=CC[C@@H]2[C@@H]3[C@H]1[C@@]2(C)CCCC3(C)C [(+)-α-longipinene],,dynamic quenching,,,,,,,,,,,,,,,,
C=C1CC[C@H]2O[C@]2(C)CC[C@@H]2[C@@H]1CC2(C)C [(−)-caryophyllene oxide],,,38.5 ± 3.44,24.2 ± 1.94,3.65 ± 0.34,15.7 ± 1.26,,,,,,,,,,,,
CC1=CCC2C(C1)C2(C)C (centres unmarked) [3-carene],static quenching,static quenching,23.5 ± 2.33,3.31 ± 0.68,13.9 ± 2.91,14.5 ± 2.61,42.1 J/(mol·K),3.524e+11,"3,524 ± 122.4 L·mol^−1",0.9999 ± 0.0605,"−19,760.09 J·mol^−1",2.97e+11,"2,970 ± 15.32 L·mol^−1",0.9088 ± 0.0218,"−17,960.72 J·mol^−1",did not affect their behavior,significant preference,"Ka (apparent association constant) (MaltOBP24 [1]; MaltOBP24, pH 7.4, 289 K): 9,394,307.39 L·mol^−1; Kq (bimolecular quenching constant) (MaltOBP24 [1]; MaltOBP24, pH 7.4, 289 K): 2.4156e+12 M⁻¹ s⁻¹; Ksv (quenching constant) (MaltOBP24 [1]; MaltOBP24, pH 7.4, 289 K): 24,156 ± 442.5 L·mol^−1; Ka (apparent association constant) (MaltOBP24 [1]; MaltOBP24, pH 7.4, 298 K): 3,347,243.70 L·mol^−1; Kq (bimolecular quenching constant) (MaltOBP24 [1]; MaltOBP24, pH 7.4, 298 K): 1.8949e+12 M⁻¹ s⁻¹; Ksv (quenching constant) (MaltOBP24 [1]; MaltOBP24, pH 7.4, 298 K): 18,949 ± 876.5 L·mol^−1; ΔH (enthalpy change) (DhelOBP10 [2]): −7,595.91 J·mol^−1; Kd (DhelOBP10 [2]; DhelOBP10, pH 7.4, 289 K): 268 µM; Kd (DhelOBP10 [2]; DhelOBP10, pH 7.4, 298 K): 711 µM; main acting force between ligand and DhelOBP10 (DhelOBP10 [2]): electrostatic force; attraction to D. helophoroides after silencing DhelOBP10 (D. helophoroides adults): significantly lower attraction index"
C=CC(=C)CCC=C(C)C [myrcene],,,22.4 ± 2.29,24.3 ± 3.95,3.93 ± 0.71,28.7 ± 1.12,,,,,,,,,,,,
CC12CCC(CC1=O)C2(C)C (centres unmarked) [camphor],,,> 50,> 50,9.09 ± 1.7,33.8 ± 1.04,,,,,,,,,,,,
C=C1C2CCC(C2)C1(C)C (centres unmarked) [camphene],,,> 50,22.1 ± 3.21,8.29 ± 1.99,24.5 ± 2.44,,,,,,,,,,,,
CC1=CCC(=C(C)C)CC1 [α-terpinolene],static quenching,static quenching,,,,,0.008678 kcal/mol,5.736e+11,"5,736 ± 153.1 L·mol^−1",1.0321 ± 0.0670,"−21,851.44 J·mol^−1",2.139e+11,"2,139 ± 58.09 L·mol^−1",0.9823 ± 0.1034,"−18,944.55 J·mol^−1",did not affect their behavior,did not show preference,"Ka (apparent association constant) (MaltOBP24 [1]; MaltOBP24, pH 7.4, 289 K): 5,449,703.40 L·mol^−1; Kq (bimolecular quenching constant) (MaltOBP24 [1]; MaltOBP24, pH 7.4, 289 K): 2.5179e+12 M⁻¹ s⁻¹; Ksv (quenching constant) (MaltOBP24 [1]; MaltOBP24, pH 7.4, 289 K): 25,179 ± 659.6 L·mol^−1; Ka (apparent association constant) (MaltOBP24 [1]; MaltOBP24, pH 7.4, 298 K): 2,525,092.74 L·mol^−1; Kq (bimolecular quenching constant) (MaltOBP24 [1]; MaltOBP24, pH 7.4, 298 K): 2.0347e+12 M⁻¹ s⁻¹; Ksv (quenching constant) (MaltOBP24 [1]; MaltOBP24, pH 7.4, 298 K): 20,347 ± 501.6 L·mol^−1; Ka (apparent association constant) (DhelOBP10 [2]; DhelOBP10, pH 7.4, 289 K): 8,904.93 L·mol^−1; ΔH (enthalpy change) (DhelOBP10 [2]): −11,356.86 J·mol^−1; Ka (apparent association constant) (DhelOBP10 [2]; DhelOBP10, pH 7.4, 298 K): 2,093.14 L·mol^−1; main acting force between ligand and DhelOBP10 (DhelOBP10 [2]): electrostatic force"
C=CC(=C)CC/C=C(\C)CCC=C(C)C [(E)-β-farnesene],,,,,,,,,,,,,,,,,,affinity with SaveOBP3 (SaveOBP3): high affinity; affinity with EbalOBP3 (EbalOBP3): high affinity
C=C(C)[C@H]1CC=C(C)CC1 [R-(+)-limonene],dynamic quenching,static quenching,,,,,0.01114 kcal/mol,6.287e+11,"6,287 ± 91.45 L·mol^−1",0.9715 ± 0.0292,"−20,458.37 J·mol^−1",4.016e+11,"4,016 ± 108.1 L·mol^−1",0.9324 ± 0.0422,"−18,738.30 J·mol^−1",did not affect their behavior,significant preference,"ligand-binding affinity with DhelOBP10 (class) (DhelOBP10 [4]; fluorescence binding combined with quenching): high (high if the Ki values <20 μM); Ka (apparent association constant) (DhelOBP10 [2]; DhelOBP10, pH 7.4, 289 K): 4,986.95 L·mol^−1; ΔH (enthalpy change) (DhelOBP10 [2]): −6,986.94 J·mol^−1; Ka (apparent association constant) (DhelOBP10 [2]; DhelOBP10, pH 7.4, 298 K): 1,925.95 L·mol^−1; attraction to D. helophoroides after silencing DhelOBP10 (D. helophoroides adults): not altered"
(+)-fenchone,static quenching,static quenching,,,,,0.01694 kcal/mol,3.742e+11,"3,742 ± 92.59 L·mol^−1",0.9404 ± 0.0271,"−18,347.45 J·mol^−1",2.913e+11,"2,913 ± 190.8 L·mol^−1",0.9471 ± 0.0676,"−18,846.32 J·mol^−1",significantly attracted; also recorded: could attract adults,significantly attracted; also recorded: significant preference,"Ka (apparent association constant) (MaltOBP24 [1]; MaltOBP24, pH 7.4, 289 K): 3,312,799.36 L·mol^−1; Kq (bimolecular quenching constant) (MaltOBP24 [1]; MaltOBP24, pH 7.4, 289 K): 2.4531e+12 M⁻¹ s⁻¹; Ksv (quenching constant) (MaltOBP24 [1]; MaltOBP24, pH 7.4, 289 K): 24,531 ± 303.9 L·mol^−1; Ka (apparent association constant) (MaltOBP24 [1]; MaltOBP24, pH 7.4, 298 K): 2,154,595.09 L·mol^−1; Kq (bimolecular quenching constant) (MaltOBP24 [1]; MaltOBP24, pH 7.4, 298 K): 1.4813e+12 M⁻¹ s⁻¹; Ksv (quenching constant) (MaltOBP24 [1]; MaltOBP24, pH 7.4, 298 K): 14,813 ± 141.8 L·mol^−1; Ka (apparent association constant) (DhelOBP10 [2]; DhelOBP10, pH 7.4, 289 K): 2,071.51 L·mol^−1; Ka (apparent association constant) (DhelOBP10 [2]; DhelOBP10, pH 7.4, 298 K): 2,011.77 L·mol^−1; main acting force between ligand and DhelOBP10 (DhelOBP10 [2]): hydrophobic; attraction index to M. alternatus after silencing MaltOBP24 (M. alternatus adults; RNAi, compared with non-injected and dsGFP controls): significantly decreased; attraction to D. helophoroides after silencing DhelOBP10 (D. helophoroides adults): significantly decreased"
